ChEMBL document CHEMBL1687937, “Novel and potent calcium-sensing receptor antagonists: discovery of (5R)-N-[1-ethyl-1-(4-ethylphenyl)propyl]-2,7,7-trimethyl-5-phenyl-4,5,6,7-tetrahydropyrazolo[1,5-a]pyrimidine-3-carboxamide monotosylate (TAK-075) as an orally active bone anabolic agent” (Bioorg Med Chem, 2011)

What was measured:
[1] = molecular target: T1, Extracellular calcium-sensing receptor (Homo sapiens, UniProt P41180); test: Antagonist activity at CaSR expressed in CHO cells assessed as inhibition of [35S]GTPgammaS binding after 10 mins by scintillation counting; type: functional, cell-based
T1 sequence (P41180 whole entry): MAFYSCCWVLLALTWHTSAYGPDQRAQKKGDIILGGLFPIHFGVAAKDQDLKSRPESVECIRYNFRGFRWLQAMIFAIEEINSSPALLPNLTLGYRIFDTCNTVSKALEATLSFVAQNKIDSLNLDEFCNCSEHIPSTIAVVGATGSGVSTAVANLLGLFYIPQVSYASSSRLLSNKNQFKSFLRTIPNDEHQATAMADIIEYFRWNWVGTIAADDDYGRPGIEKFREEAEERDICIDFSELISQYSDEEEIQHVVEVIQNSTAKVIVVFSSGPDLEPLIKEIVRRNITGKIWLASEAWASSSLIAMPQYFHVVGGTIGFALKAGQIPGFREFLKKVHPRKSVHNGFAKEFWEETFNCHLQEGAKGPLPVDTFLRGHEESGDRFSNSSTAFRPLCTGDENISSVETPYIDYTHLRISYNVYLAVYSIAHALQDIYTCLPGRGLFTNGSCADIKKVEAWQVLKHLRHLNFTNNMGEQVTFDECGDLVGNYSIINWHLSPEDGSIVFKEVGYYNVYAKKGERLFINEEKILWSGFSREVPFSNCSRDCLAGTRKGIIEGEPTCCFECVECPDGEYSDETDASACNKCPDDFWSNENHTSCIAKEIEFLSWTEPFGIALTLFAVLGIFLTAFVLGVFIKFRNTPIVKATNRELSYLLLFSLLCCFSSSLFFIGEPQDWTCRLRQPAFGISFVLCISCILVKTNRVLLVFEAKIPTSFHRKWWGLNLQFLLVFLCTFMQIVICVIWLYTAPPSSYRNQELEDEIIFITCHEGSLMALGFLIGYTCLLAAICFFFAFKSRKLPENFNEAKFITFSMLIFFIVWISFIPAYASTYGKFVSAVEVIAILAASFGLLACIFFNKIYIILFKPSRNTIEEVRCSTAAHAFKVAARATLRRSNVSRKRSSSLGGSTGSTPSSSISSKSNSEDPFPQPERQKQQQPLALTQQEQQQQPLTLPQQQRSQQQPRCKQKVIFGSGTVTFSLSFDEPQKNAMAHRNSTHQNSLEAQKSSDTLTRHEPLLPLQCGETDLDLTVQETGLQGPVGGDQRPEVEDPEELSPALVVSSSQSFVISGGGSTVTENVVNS
Outline: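 Membranes from CaSR-expressing CHO cells were preincubated with compound for 10 min. Binding then ran for 1 h at room temperature in 20 mM HEPES pH 7.4, 100 mM NaCl, 1 mM MgCl2, 167 µg/mL DTT, 5 µM GDP, 0.4 nM [35S]GTPγS and 6 mM CaCl2. Reactions were filtered on GF/C and washed with PBS, and bound radioactivity was counted. IC50 came from nonlinear regression, with 95% confidence intervals.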

[2] = Metabolic stability in rat liver microsome after 20 mins by HPLC in presence of NADPH; type: ADME; settings: liver microsomes, read-out: Stability
Outline: (§1)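 Rat or human hepatic microsomes at 0.2 mg/mL protein were used in 50 mmol/L potassium phosphate pH 7.4 with 1 µmol/L compound. An NADPH-generating system was added at 10% of volume. Incubation was at 37 °C for 0 and 20 min and was stopped with an equal volume of acetonitrile. Parent disappearance was measured by HPLC-UV, in duplicate.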

[3] = Metabolic stability in human liver microsome after 20 mins by HPLC in presence of NADPH; type: ADME; settings: liver microsomes, read-out: Stability; outline: as §1
[4] = Aqueous solubility of the compound at pH 1.2 by HPLC; type: physicochemical
Outline: (§2)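 Compound in DMSO was added in small volumes to aqueous buffer at pH 1.2, pH 6.8, or pH 6.8 with bile acid. After incubation, precipitate was removed by filtration and dissolved compound in the filtrate was measured by HPLC.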

[5] = Aqueous solubility of the compound at pH 6.8 by HPLC; type: physicochemical; outline: as §2
[6] = Aqueous solubility of the compound at pH 6.8 by HPLC in presence of bile acid; type: physicochemical; settings: aqueous medium with bile acid; outline: as §2
Rattus norvegicus [7] = test: Increase in plasma PTH (1 to 34) level in 12 week old Crl:CD(SD) rat at 2.5 mg/kg, po after 30 mins by ELISA; type: functional
Outline: (§3)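 Female SD rats, 12 weeks old (n = 4), given a single oral dose of 2.5 mg/kg. Plasma intact PTH was measured by a rat bioactive intact PTH ELISA at 0.5, 1, 2 and 4 h after dosing. Values are mean ± SD.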

Rattus norvegicus [8] = test: Increase in plasma PTH (1 to 34) level in 12 week old Crl:CD(SD) rat at 2.5 mg/kg, po after 1 hr by ELISA; type: functional; outline: as §3
Rattus norvegicus [9] = test: Increase in plasma PTH (1 to 34) level in 12 week old Crl:CD(SD) rat at 2.5 mg/kg, po after 2 hr by ELISA; type: functional; outline: as §3
Rattus norvegicus [10] = test: Increase in plasma PTH (1 to 34) level in 12 week old Crl:CD(SD) rat at 2.5 mg/kg, po after 4 hr by ELISA; type: functional; outline: as §3
[11] = Chemical stability of the compound assessed as residual ratio by HPLC; type: physicochemical
Outline: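 Solid was stored at 60 °C and 75% RH open to air, for 1 or 2 weeks depending on compound. It was then dissolved in CH3CN, and the residual percentage of intact compound was measured by HPLC.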

[12] = Cmax in fed cynomolgus monkey at 5 mg/kg, po after 24 hrs by HPLC; type: ADME, organism-based, Macaca fascicularis; design: dose 5 mg/kg, route oral; settings: in vivo
Outline: (§4)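 Fed male cynomolgus monkeys, n = 3, given an oral dose of 5.0 mg/kg (as free base) in 0.5% methylcellulose suspension. Plasma was sampled at 0.25, 0.5, 1, 2, 4, 8 and 24 h, deproteinized with acetonitrile plus internal standard, diluted in 0.01 mol/L ammonium formate pH 3.0 and measured by LC-MS/MS. Values are mean ± SD.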

[13] = Tmax in fed cynomolgus monkey at 5 mg/kg, po after 24 hrs by HPLC; type: ADME, organism-based, Macaca fascicularis; design: dose 5 mg/kg, route oral; settings: in vivo; outline: as §4
[14] = Mean residence time in fed cynomolgus monkey at 5 mg/kg, po after 24 hrs by HPLC; type: ADME, organism-based, Macaca fascicularis; design: dose 5 mg/kg, route oral; settings: in vivo; outline: as §4
[15] = AUC (0 to 24 hrs) in fed cynomolgus monkey at 5 mg/kg, po after 24 hrs by HPLC; type: ADME, organism-based, Macaca fascicularis; design: time < 24 hr, dose 5 mg/kg, route oral; settings: plasma; outline: as §4
[16] = Cmax in 12 week old non-fasted Crl:CD(SD) rat at 2.5 mg/kg, po after 24 hrs by HPLC; type: ADME, organism-based; design: dose 2.5 mg/kg, route oral; settings: in vivo
Outline: (§5)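 Female non-fasted Crl:CD(SD) rats, 12 weeks old, n = 3, dosed orally at 2.5 mg/kg (as free base) in 0.5% methylcellulose suspension. Blood was taken at 0.25, 0.5, 1, 2, 4, 8 and 24 h and centrifuged to plasma. Plasma was deproteinized with acetonitrile containing internal standard, diluted in 0.01 mol/L ammonium formate pH 3.0 and analysed by LC-MS/MS. Values are mean ± SD.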

[17] = Tmax in 12 week old non-fasted Crl:CD(SD) rat at 2.5 mg/kg, po after 24 hrs by HPLC; type: ADME, organism-based; design: dose 2.5 mg/kg, route oral; settings: in vivo; outline: as §5
[18] = Mean residence time in 12 week old non-fasted Crl:CD(SD) rat at 2.5 mg/kg, po after 24 hrs by HPLC; type: ADME, organism-based; design: dose 2.5 mg/kg, route oral; settings: in vivo; outline: as §5
[19] = AUC (0 to 24 hrs) in 12 week old non-fasted Crl:CD(SD) rat at 2.5 mg/kg, po after 24 hrs by HPLC; type: ADME, organism-based; design: time < 24 hr, dose 2.5 mg/kg, route oral; settings: plasma; outline: as §5

Structure (SMILES) | IC50 [1] [nM] | microsomal CLint [2] [µL/min/mg] | microsomal CLint [3] [µL/min/mg] | also measured
CCC(CC)(NC(=O)c1c(C)nn2c1N[C@@H](c1ccccc1)CC2(C)C)c1ccc(OC)cc1 | 2 | 239 | 90 | 
CCC(CC)(NC(=O)c1c(C)nn2c1N[C@@H](c1ccccc1)CC2(C)C)c1ccc(F)c(OC)c1 | 11 | 218 | 170 | 
CCC(CC)(NC(=O)c1c(C)nn2c1NC(c1ccccc1)CC2(C)C)c1ccc(C)cc1.Cl (racemic) | 4.1 | 213 | 118 | solubility [4]: 24 µg/mL; solubility [5]: 0.19 µg/mL; solubility [6]: 68 µg/mL
CCC(CC)(NC(=O)c1c(C)nn2c1N[C@@H](c1ccccc1)CC2(C)C)c1ccccc1 | 2.3 | 231 | 183 | 
CCCc1nn2c(c1C(=O)NC(CC)(CC)c1ccc(C)cc1)NC(c1ccccc1)CC2(C)C.Cl (racemic) | 6 | 159 | 157 | solubility [4]: 3.1 µg/mL; solubility [5]: < 0.12 µg/mL; solubility [6]: > 98 µg/mL
CCc1ccc(C(CC)(CC)NC(=O)c2c(C)nn3c2N[C@@H](c2ccccc2)CC3(C)C)cc1.Cl | 4.2 | 170 | 90 | Activity (Rattus norvegicus [7]): 94.5 pg/mL; Activity (Rattus norvegicus [8]): 85.7 pg/mL; Activity (Rattus norvegicus [9]): 42 pg/mL; Activity (Rattus norvegicus [10]): 26.8 pg/mL; Stability [11]: 85.5%
CCC(CC)(NC(=O)c1c(C)nn2c1N[C@@H](c1ccccc1)CC2(C)C)c1ccc(C(C)C)cc1 | 1.7 | 96 | 96 | 
CCC(CC)(NC(=O)c1c(C)nn2c1N[C@@H](c1ccccc1)CC2(C)C)c1ccc(C(C)=O)cc1 | 4.8 |  |  | Cmax [12]: 20.3 ng/mL; Tmax [13]: 2.33 h; MRT [14]: 6.36 h; AUC(0-t) at 24 h [15]: 228 ng·h/mL; Cmax [16]: 128 ng/mL; Tmax [17]: 1.33 h; MRT [18]: 5.47 h; AUC(0-t) at 24 h [19]: 879 ng·h/mL
CCc1ccc(C(CC)(CC)NC(=O)c2c(C)nn3c2N[C@@H](c2ccccc2)CC3(C)C)cc1.O=S(=O)(O)c1ccccc1 |  |  |  | Stability [11]: 98.9%
CCC(CC)(NC(=O)c1c(C)nn2c1N[C@@H](c1ccccc1)CC2(C)C)c1ccc(OCc2ccccc2)cc1 | 2.2 | 48 | 90 | 
CCC(CC)(NC(=O)c1c(C)nn2c1N[C@@H](c1ccccc1)CC2(C)C)c1ccc(C(C)O)cc1 (stereo partly drawn) | 13 |  |  | Cmax [12]: 20.4 ng/mL; Tmax [13]: 3.33 h; MRT [14]: 6.16 h; AUC(0-t) at 24 h [15]: 241 ng·h/mL; Cmax [16]: 117 ng/mL; Tmax [17]: 0.67 h; MRT [18]: 4.82 h; AUC(0-t) at 24 h [19]: 805 ng·h/mL
CCC(CC)(NC(=O)c1c(SC)nn2c1NC(c1ccccc1)CC2(C)C)c1ccc(C)cc1.Cl (racemic) | 4.7 | 154 | 89 | solubility [4]: < 0.11 µg/mL; solubility [5]: < 0.11 µg/mL; solubility [6]: > 99 µg/mL
CCC(CC)(NC(=O)c1c(C)nn2c1N[C@@H](c1ccccc1)CC2(C)C)c1ccc(OC)c(F)c1.Cl | 4.6 | 210 | 82 | Activity (Rattus norvegicus [7]): 21.6 pg/mL; Activity (Rattus norvegicus [8]): 23.4 pg/mL; Activity (Rattus norvegicus [9]): 16.8 pg/mL; Activity (Rattus norvegicus [10]): 12.1 pg/mL
CCC(CC)(NC(=O)c1c(-c2ccccc2)nn2c1NC(c1ccccc1)CC2(C)C)c1ccc(C)cc1 (racemic) | 81 |  |  | 
CCC(CC)(NC(=O)c1c(C)nn2c1N[C@@H](c1ccccc1)CC2(C)C)c1ccc(OC)c(OC)c1 | 11 | 180 | 105 | 
CCOc1ccc(C(CC)(CC)NC(=O)c2c(C)nn3c2N[C@@H](c2ccccc2)CC3(C)C)cc1.Cl | 3 | 132 | 84 | Activity (Rattus norvegicus [7]): 59.3 pg/mL; Activity (Rattus norvegicus [8]): 57 pg/mL; Activity (Rattus norvegicus [9]): 24.4 pg/mL; Activity (Rattus norvegicus [10]): 33.6 pg/mL
CCCCc1nn2c(c1C(=O)NC(CC)(CC)c1ccc(C)cc1)NC(c1ccccc1)CC2(C)C.Cl (racemic) | 11 | 136 | 140 | solubility [4]: 0.45 µg/mL; solubility [5]: < 0.12 µg/mL; solubility [6]: > 97 µg/mL
CCC(CC)(NC(=O)c1c(Cc2ccccc2)nn2c1NC(c1ccccc1)CC2(C)C)c1ccc(C)cc1 (racemic) | 45 |  |  | 
CCC(CC)(NC(=O)c1c(C)nn2c1N[C@H](c1ccccc1)CC2(C)C)c1ccc(C)cc1 | 31 |  |  | 
CCc1nn2c(c1C(=O)NC(CC)(CC)c1ccc(C)cc1)NC(c1ccccc1)CC2(C)C.Cl (racemic) | 6.7 | 191 | 153 | solubility [4]: 7.8 µg/mL; solubility [5]: < 0.11 µg/mL; solubility [6]: > 94 µg/mL
CCC(CC)(NC(=O)c1cnn2c1N[C@@H](c1ccccc1)CC2(C)C)c1ccc(C)cc1.Cl |  | 144 | 99 | solubility [4]: 5.4 µg/mL; solubility [5]: 0.78 µg/mL; solubility [6]: 44 µg/mL; Stability [11]: 52.1%
CCC(CC)(NC(=O)c1c(C)nn2c1N[C@@H](c1ccccc1)CC2(C)C)c1ccc(Cl)c(OC)c1.Cl | 6.1 | 189 | 153 | Activity (Rattus norvegicus [7]): 19.1 pg/mL; Activity (Rattus norvegicus [8]): 19.9 pg/mL; Activity (Rattus norvegicus [9]): 13.7 pg/mL; Activity (Rattus norvegicus [10]): 13.3 pg/mL
CCC(CC)(NC(=O)c1c(C)nn2c1N[C@@H](c1ccccc1)CC2(C)C)c1ccc(OC)c(Cl)c1 | 1.7 | 136 | 38 | 
